Test results from ChEMBL document CHEMBL1153883, “Cytotoxic, antioxidant activities and structure activity relationship of some newly synthesized terpenoidal oxaliplatin analogs” (Eur J Med Chem, 2009).

What was measured:
[1] = Acute toxicity in Albino rat; assay type: organism-based; conditions: in vivo
HT-29 [2] = test: Cytotoxicity against human HT-29 cells at 50 ug/ml after 12 hrs by neutral red assay; assay type: functional
Method in brief: (§1)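 HT-29 cells (Korean Cell Line Bank) were kept in DMEM with 10% FBS, penicillin and streptomycin at 37 °C under 5% CO2. Cells in 96-well plates were exposed to compounds for 12–48 h. The medium was replaced with fresh medium for neutral red uptake. Dye was extracted with 50% ethanol containing 50 mM sodium citrate (pH 4.2), and absorbance was read at 510 nm after 20 min.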

HT-29 [3] = test: Cytotoxicity against human HT-29 cells at 50 ug/ml after 24 hrs by neutral red assay; assay type: functional; method in brief: as §1
HT-29 [4] = test: Cytotoxicity against human HT-29 cells at 50 ug/ml after 48 hrs by neutral red assay; assay type: functional; method in brief: as §1
HT-29 [5] = test: Cytotoxicity against human HT-29 cells at 100 ug/ml after 12 hrs by neutral red assay; assay type: functional; method in brief: as §1
HT-29 [6] = test: Cytotoxicity against human HT-29 cells at 100 ug/ml after 24 hrs by neutral red assay; assay type: functional; method in brief: as §1
HT-29 [7] = test: Cytotoxicity against human HT-29 cells at 100 ug/ml after 48 hrs by neutral red assay; assay type: functional; method in brief: as §1
HT-29 [8] = test: Cytotoxicity against human HT-29 cells at 150 ug/ml after 12 hrs by neutral red assay; assay type: functional; method in brief: as §1
HT-29 [9] = test: Cytotoxicity against human HT-29 cells at 150 ug/ml after 24 hrs by neutral red assay; assay type: functional; method in brief: as §1
[10] = Antioxidant activity assessed as superoxide anion scavenging activity by NBT reduction method; assay type: functional; parameters: concentration or dose not given beside the values
Method in brief: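 Superoxide was generated by […]xanthine oxidase. Sample in 100 mM phosphate buffer (pH ~7.0) with xanthine oxidase (1.65 × 10^-2 units/ml) and NBT at 25 °C. The reaction was started by adding xanthine and followed by NBT reduction absorbance. Scavenging % was calculated from the absorbance increase with sample versus without sample (control).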

[11] = Antioxidant activity assessed as superoxide anion scavenging activity by NBT reduction method relative to Vitamin C; assay type: functional; parameters: concentration or dose not given beside the values

Structure (SMILES)	LD50 [1]	Activity (HT-29 [2])	Activity (HT-29 [3])	Activity (HT-29 [4])	Activity (HT-29 [5])	Activity (HT-29 [6])	Activity (HT-29 [7])	Activity (HT-29 [8])	Activity (HT-29 [9])	Activity [10]	Activity [11]
C[C@H]1[C@H](C)CC[C@]2(C(=O)O)CC[C@]3(C)C(=CC[C@@H]4[C@@]5(C)C[C@@H](O)[C@H](O)C(C)(C)[C@@H]5CC[C@]43C)[C@H]12 [COROSOLIC ACID]	816 mg/kg										
COC(=O)[C@]12CC[C@@H](C)[C@H](C)[C@H]1C1=CC[C@@H]3[C@@]4(C)C[C@@H](N=[N+]=[N-])[C@H](N=[N+]=[N-])C(C)(C)[C@@H]4CC[C@@]3(C)[C@]1(C)CC2	825 mg/kg	33%	35%	40%	44%	48%	55%	61%	66%	69.1%	1.54%
CC1(C)[C@H](O)[C@@H](O)C[C@]2(C)[C@H]3C(=O)C=C4[C@@H]5C[C@@](C)(C(=O)O)CC[C@]5(C)CC[C@@]4(C)[C@]3(C)CC[C@@H]12	656 mg/kg										
COC(=O)[C@]12CC[C@@H](C)[C@H](C)[C@H]1C1=CC[C@@H]3[C@@]4(C)C[C@@H](O)[C@H](O)C(C)(C)[C@@H]4CC[C@@]3(C)[C@]1(C)CC2 [COROSOLIC ACID METHYL ESTER]	818 mg/kg	22%	29%	35%	40%	44%	50%	53%	58%	68%	1.51%
COC(=O)[C@@]1(C)CC[C@]2(C)CC[C@]3(C)C(=CC(=O)[C@@H]4[C@@]5(C)C[C@H](O)[C@@H](O)C(C)(C)[C@@H]5CC[C@]43C)[C@@H]2C1	793 mg/kg	19%	21%	33%	39%	41%	42%	40%	52%	65.1%	1.45%
COC(=O)[C@@]1(C)CC[C@]2(C)CC[C@]3(C)C(=CC(=O)[C@@H]4[C@@]5(C)C[C@H](N=[N+]=[N-])[C@@H](N=[N+]=[N-])C(C)(C)[C@@H]5CC[C@]43C)[C@@H]2C1	898 mg/kg	29%	31%	36%	42%	46%	52%	55%	60%	68.1%	1.51%
O=C1O[C@H]([C@@H](O)CO)C(O)=C1O										45%	1%
COC(=O)[C@]12CC[C@@H](C)[C@H](C)[C@H]1C1=CC[C@@H]3[C@@]4(C)C[C@@H](N)[C@H](N)C(C)(C)[C@@H]4CC[C@@]3(C)[C@]1(C)CC2	836 mg/kg	44%	47%	50%	56%	60%	62%	70%	75%	74.2%	1.65%
COC(=O)[C@@]1(C)CC[C@]2(C)CC[C@]3(C)C(=CC(=O)[C@@H]4[C@@]5(C)C[C@H](N)[C@@H](N)C(C)(C)[C@@H]5CC[C@]43C)[C@@H]2C1	893 mg/kg	40%	43%	45%	48%	50%	58%	65%	70%	70.1%	1.56%
